From ChEMBL document CHEMBL1781931, “Anacardic acid derivatives as inhibitors of glyceraldehyde-3-phosphate dehydrogenase from Trypanosoma cruzi” (Bioorg Med Chem, 2008)
Calls of active or inactive are those of the source. The calls are words filed in the database; no cut-off is given here.

Key:
[1] = target: T1, Glyceraldehyde-3-phosphate dehydrogenase, glycosomal (Trypanosoma cruzi, UniProt P22513); test: Inhibition of Trypanosoma cruzi recombinant glycosomal GAPDH expressed in Escherichia coli using GAPDH and D-glyceraldehyde-3-phosphate
Outline: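 Recombinant T. cruzi GAPDH (20 nM; E. coli-expressed, purified by hydrophobic then cation-exchange chromatography) assayed at 25 °C in triplicate. Buffer: 100 mM triethanolamine-HCl pH 7.5, 1 mM EDTA, 1 mM 2-mercaptoethanol, 30 mM arsenate, 400 µM NAD+, 300 µM G-3-P. NADH formation read at 340 nm for 8 min. Initial rates give % inhibition; IC50 from ≥5 inhibitor concentrations by nonlinear regression.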

[2] = target: T1, Glyceraldehyde-3-phosphate dehydrogenase, glycosomal; test: Non-competitive inhibition of Trypanosoma cruzi recombinant glycosomal GAPDH expressed in Escherichia coli assessed as dissociation constant for ternary enzyme-substrate-inhibitor complex using D-glyceraldehyde-3-phosphate substrate by Lineweaver-Burk plot method
Outline: (§1)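 Inhibition type and Ki/αKi were determined against each substrate (G-3-P or NAD+), varying that substrate at 3 or 4 inhibitor concentrations. Conditions were otherwise those of the 340 nm NADH assay: 20 nM recombinant GAPDH, pH 7.5 triethanolamine buffer, 25 °C. Double-reciprocal plots were used, with parameters fitted in an enzyme-kinetics module. Means are of ≥3 experiments.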

[3] = target: Glyceraldehyde-3-phosphate dehydrogenase, glycosomal (Trypanosoma cruzi) (UniProt P22513); test: Inhibition of Trypanosoma cruzi recombinant glycosomal GAPDH expressed in Escherichia coli using GAPDH and D-glyceraldehyde-3-phosphate in presence of 0.01% Triton X-100
Outline: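 Assay as for the standard GAPDH rate measurement: 20 nM recombinant enzyme, triethanolamine-HCl pH 7.5 with EDTA, 2-mercaptoethanol, arsenate, 400 µM NAD+ and 300 µM G-3-P, 25 °C, NADH followed at 340 nm. Triton X-100 was added to 0.01% final, from a freshly made 1% (v/v) stock in triethanolamine buffer, to test for nonspecific inhibition.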

[4] = target: T1, Glyceraldehyde-3-phosphate dehydrogenase, glycosomal; test: Non-competitive inhibition of Trypanosoma cruzi recombinant glycosomal GAPDH expressed in Escherichia coli assessed as dissociation constant for binary enzyme-inhibitor complex using D-glyceraldehyde-3-phosphate substrate by Lineweaver-Burk plot method; outline: as §1
[5] = target: T1, Glyceraldehyde-3-phosphate dehydrogenase, glycosomal; test: Non-competitive inhibition of Trypanosoma cruzi recombinant glycosomal GAPDH expressed in Escherichia coli assessed as dissociation constant for binary enzyme-inhibitor complex using NAD+ substrate by Lineweaver-Burk plot method; outline: as §1
[6] = target: T1, Glyceraldehyde-3-phosphate dehydrogenase, glycosomal; test: Non-competitive inhibition of Trypanosoma cruzi recombinant glycosomal GAPDH expressed in Escherichia coli assessed as dissociation constant for ternary enzyme-substrate-inhibitor complex using NAD+ substrate by Lineweaver-Burk plot method; outline: as §1

T1 sequence (P22513 whole entry): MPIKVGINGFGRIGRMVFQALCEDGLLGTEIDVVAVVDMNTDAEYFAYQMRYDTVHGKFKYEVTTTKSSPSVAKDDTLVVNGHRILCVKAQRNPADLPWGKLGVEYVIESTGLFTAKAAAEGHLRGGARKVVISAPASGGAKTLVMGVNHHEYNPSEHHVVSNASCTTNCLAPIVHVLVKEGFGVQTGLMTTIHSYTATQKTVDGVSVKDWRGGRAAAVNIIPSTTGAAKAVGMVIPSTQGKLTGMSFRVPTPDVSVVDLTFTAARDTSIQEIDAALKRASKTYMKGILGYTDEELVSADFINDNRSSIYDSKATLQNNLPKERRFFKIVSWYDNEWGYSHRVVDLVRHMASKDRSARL
Sequence of Glyceraldehyde-3-phosphate dehydrogenase, glycosomal (Trypanosoma cruzi) (P22513 whole entry): as above

Row | SMILES | IC50 [1] [µM] | other results
1 | CCOC(=O)c1c(C=CCCCCCCCCOC2CCCCO2)cccc1OC (mixture of isomers) | > 300 | –
2 | CCOC(=O)c1c(O)cccc1CCCCCCCCO | > 250 | –
3 | CCOC(=O)c1c(C=CCCCCCCOC2CCCCO2)cccc1OC (mixture of isomers) | > 300 | –
4 | CCCCCCCCCCC=Cc1cccc(OC)c1C(=O)OCC (mixture of isomers) | > 300 | –
5 | CCCCCCCCCCCCc1cccc(O)c1C(=O)O | 55 | Ki [2]: 38 µM; inhibition [3]: Active; Ki [4]: 4 µM; Ki [5]: 5 µM; Ki [6]: 43 µM
6 | CCOC(=O)c1c(CCCCCCOC2CCCCO2)cccc1OC (configuration not stated) | > 250 | –
7 | CCCCCCCCCCCCc1cccc(OC)c1C(=O)OCC | > 250 | –
8 | C=CC/C=C\C/C=C\CCCCCCCc1cccc(O)c1C(=O)O [ANACARDIC ACID] | 28 | Ki [2]: 4 µM; inhibition [3]: Active; Ki [4]: 2 µM; Ki [5]: 4 µM; Ki [6]: 6 µM
9 | CCOC(=O)c1c(C=CCCCCOC2CCCCO2)cccc1OC (mixture of isomers) | > 300 | –

Continued, in another order:

Row | IC50 [1] [µM] | SMILES | other results
10 | > 250 | O=C(O)c1c(O)cccc1CCCCCCO | –
11 | 215 | CCCCCCCCCCCCc1cccc(O)c1C(=O)OCC | –
12 | > 250 | CCOC(=O)c1c(O)cccc1CCCCCCO | –
13 | 200 | CCCCCCCCCc1cccc(O)c1C(=O)O | –
14 | 240 | O=C(O)c1c(O)cccc1CCCCCCCCCCO | –
15 | > 250 | CCOC(=O)c1c(O)cccc1CCCCCCCCCCO | –
16 | > 250 | CCCCCCCCCc1cccc(OC)c1C(=O)OCC | –
17 | > 300 | CCCCCCCC=Cc1cccc(OC)c1C(=O)OCC (mixture of isomers) | –
18 | > 250 | O=C(O)c1c(O)cccc1CCCCCCCCO | –
19 | > 250 | O=CCCCCCCCc1cccc(O)c1C(=O)O | –
20 | > 250 | CCCCCCCCCc1cccc(O)c1C(=O)OCC | –
21 | > 250 | CCOC(=O)c1c(CCCCCCCCCCOC2CCCCO2)cccc1OC (configuration not stated) | –
22 | > 250 | CCOC(=O)c1c(CCCCCCCCOC2CCCCO2)cccc1OC (configuration not stated) | –
